Where two headings read alike, the source gives them in different places.

Consider six molecules from paper PMC12618243 (Nature Structural & Molecular Biology, 2025).

Data set [1] addresses T1, OSH6 (Saccharomyces cerevisiae, UniProt Q02201).
T1 sequence (Q02201 1-448): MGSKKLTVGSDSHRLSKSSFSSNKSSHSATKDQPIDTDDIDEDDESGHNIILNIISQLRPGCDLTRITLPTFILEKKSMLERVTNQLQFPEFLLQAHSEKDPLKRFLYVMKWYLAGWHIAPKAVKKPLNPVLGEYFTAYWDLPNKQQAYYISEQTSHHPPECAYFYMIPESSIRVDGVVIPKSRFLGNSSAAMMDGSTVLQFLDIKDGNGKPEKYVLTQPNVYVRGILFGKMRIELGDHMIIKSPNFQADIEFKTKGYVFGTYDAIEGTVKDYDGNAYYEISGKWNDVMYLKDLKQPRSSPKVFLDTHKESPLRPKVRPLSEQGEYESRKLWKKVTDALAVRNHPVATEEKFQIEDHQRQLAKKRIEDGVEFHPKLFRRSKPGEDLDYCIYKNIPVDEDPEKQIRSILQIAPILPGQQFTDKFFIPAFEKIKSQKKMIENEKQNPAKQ
Kind of data set: ITC binding of IST2 peptides to OSH6. To be noted: R750A peptide, Extended Data Fig. 7l. Further details: species or system S. cerevisiae.

In data set [2] the target is T1, OSH6. The data set is described as follows: Pulldown of OSH6 by GST-tagged IST2 peptides. The class given is binding, S. cerevisiae. In a few lines:
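GST-tagged IST2 peptides (OSH6-binding epitope, varying length) expressed in E. coli BL21 (0.3 mM IPTG at OD600 0.8, 25 °C, 2.5 h). Coated beads incubated with 5 µM (final) OSH6 plus BSA, 1 h, 4 °C. Beads washed without BSA, taken into SDS sample buffer.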

A further data set has as its system MSP2N2. Kind of data set: SEC of OSH6 with scaffold protein MSP2N2 in absence of lipids. The class given is binding. The following applies: no lipids, 1.2× molar excess MSP2N2, 30 min, performed once.
Data set [3] has as its target T2, OSH6 purified from E. coli (S. cerevisiae, UniProt Q02201 1-448).
T2 sequence: T1 sequence (Q02201 1-448)
The data set is described as follows: pull-down.

Data set [4] deals with the molecule itself. Kind of data set: cryo-EM structure.
The conditions of data set [5]: cited from earlier work.
Data set [6] addresses T1, OSH6. Kind of data set: SEC coelution of IST2fl and OSH6. The class given is binding, S. cerevisiae.
In data set [7] the test system is S. cerevisiae ist2;psd1-KO strain (AWY327). Kind of data set: Yeast complementation. The class given is cell-based. The following applies: 2% galactose, 30 °C, 3–4 days.
Data set [8] deals with the molecule itself. Kind of data set: cryo-EM structure. The source holds these as a separate data set.

In the case of “Substitution of R750 to alanine: peptide encompassing residues 732-761 of IST2 carrying the mutation R750A (ITC) (VAGATLPETIPTSKNYYLAFDEDGKSIRDA; UniProt P38250 732-761, looked up, fragment R750A)”, the “Binding to OSH6 by ITC (in words)” value in the data set with OSH6 [1] is “severely compromise binding to OSH6”. For the same molecule, the “OSH6 interaction in pulldown (in words)” value in the data set with OSH6 [2] was “severely compromise binding to OSH6”.

B1: OSH6: soluble lipid transfer protein, PS–PtdIns4P exchanger of S. cerevisiae (protein)
chain: T1 sequence (Q02201 1-448)
modifications: left off: GST, N-terminal, cleaved
Take B1: the “Interaction with isolated scaffold protein (in words)” value in the data set on MSP2N2 is on record as “nor did we detect interactions with the isolated scaffold protein”.
VAGATLPETIPTSKNYYLRFDEDGKSIR [GST fusion of the IST2 peptide encompassing residues 732-759]: in data set [3], the binding result is listed as “binds”.

B2: full-length IST2 (natural protein)
chain: MSQTITSLDPNCVIVFNKTSSANEKSLNVEFKRLNIHSIIEPGHDLQTSYAFIRIHQDNAKPLFSFLQNLDFIESIIPYHDTELSDDLHKLISISKSKILEAPKQYELYNLSNLTNNPKQSLYFAFLQNYIKWLIPFSFFGLSIRFLSNFTYEFNSTYSLFAILWTLSFTAFWLYKYEPFWSDRLSKYSSFSTIEFLQDKQKAQKKASSVIMLKKCCFIPVALLFGAILLSFQLYCFALEIFIKQIYNGPMISILSFLPTILICTFTPVLTVIYNKYFVEPMTKWENHSSVVNAKKSKEAKNFVIIFLSSYVPLLITLFLYLPMGHLLTAEIRTKVFNAFSILARLPTHDSDFIIDTKRYEDQFFYFIVINQLIQFSMENFVPSLVSIAQQKINGPNPNFVKAESEIGKAQLSSSDMKIWSKVKSYQTDPWGATFDLDANFKKLLLQFGYLVMFSTIWPLAPFICLIVNLIVYQVDLRKAVLYSKPEYFPFPIYDKPSSVSNTQKLTVGLWNSVLVMFSILGCVITATLTYMYQSCNIPGVGAHTSIHTNKAWYLANPINHSWINIVLYAVFIEHVSVAIFFLFSSILKSSHDDVANGIVPKHVVNVQNPPKQEVFEKIPSPEFNSNNEKELVQRKGSANEKLHQELGEKQPASSANGYEAHAATHANNDPSSLSSASSPSLSSSSSSSKTGVVKAVDNDTAGSAGKKPLATESTEKRNSLVKVPTVGSYGVAGATLPETIPTSKNYYLRFDEDGKSIRDAKSSAESSNATNNNTLGTESKLLPDGDAVDALSRKIDQIPKIAVTGGENNENTQAKDDAATKTPLIKDANIKPVVNAAVNDNQSKVSVATEQTKKTEVSTKNGPSRSISTKETKDSARPSNNNTTTTTTTDATQPHHHHHHHRHRDAGVKNVTNNSKTTESSSSSSAAKEKPKHKKGLLHKLKKKL
For the molecule B2, in “cryo-EM structure [4]”, the “stoichiometry N” value was found to be 2.

B3: IST2: full-length wild-type IST2, 946 residues, S. cerevisiae (protein)
chain: B2 chain
modifications: left off: SBP, N-terminal, state not stated | myc, N-terminal, state not stated
As for B3, the “Scrambling activity, previous publication (in words)” value in data set [5] is listed as “refuting scrambling activity”. In addition, in the data set with OSH6 [6], the “Coelution as a complex on SEC (in words)” value is on record as “coelute as a complex on size-exclusion chromatography”. For the same molecule, the “Growth complementation (in words)” value in [7] is on record as “growth deficit can be alleviated”.

B4: IST2 containing residues 1-716 (domain or fragment)
chain: MSQTITSLDPNCVIVFNKTSSANEKSLNVEFKRLNIHSIIEPGHDLQTSYAFIRIHQDNAKPLFSFLQNLDFIESIIPYHDTELSDDLHKLISISKSKILEAPKQYELYNLSNLTNNPKQSLYFAFLQNYIKWLIPFSFFGLSIRFLSNFTYEFNSTYSLFAILWTLSFTAFWLYKYEPFWSDRLSKYSSFSTIEFLQDKQKAQKKASSVIMLKKCCFIPVALLFGAILLSFQLYCFALEIFIKQIYNGPMISILSFLPTILICTFTPVLTVIYNKYFVEPMTKWENHSSVVNAKKSKEAKNFVIIFLSSYVPLLITLFLYLPMGHLLTAEIRTKVFNAFSILARLPTHDSDFIIDTKRYEDQFFYFIVINQLIQFSMENFVPSLVSIAQQKINGPNPNFVKAESEIGKAQLSSSDMKIWSKVKSYQTDPWGATFDLDANFKKLLLQFGYLVMFSTIWPLAPFICLIVNLIVYQVDLRKAVLYSKPEYFPFPIYDKPSSVSNTQKLTVGLWNSVLVMFSILGCVITATLTYMYQSCNIPGVGAHTSIHTNKAWYLANPINHSWINIVLYAVFIEHVSVAIFFLFSSILKSSHDDVANGIVPKHVVNVQNPPKQEVFEKIPSPEFNSNNEKELVQRKGSANEKLHQELGEKQPASSANGYEAHAATHANNDPSSLSSASSPSLSSSSSSSKTGVVKAVDNDTAGSAGKKPLATESTE
B4: the “stoichiometry N” value in the data set “cryo-EM structure [8]” turned out to be 2.
